Compound activity deposited in PubChem BioAssay by Broad Institute.
This is a sample that favours compounds with a hit; in the whole collection about 2.9% have one here.
SIRT5 block = SIRT5 desuccinylase inhibitors, primary screen, biochemical, fluorescence imaging, single point, set 5; AID 652115, 2013; NAD-dependent protein deacylase sirtuin-5, mitochondrial (Homo sapiens), Q9NXA8; inhibition, % at 15 µM; 1.1% of 330,000 active; Purified SirT5, succinyl-peptide AMC, trypsin-coupled fluorescence; in the data active = inhibition above about 15%; inconclusive = no clear call, values can overlap the other calls
E-selectin induc = E-selectin induction in HUVECs, primary screen, imaging, HUVEC, immunofluorescence imaging, single point | normalized: neutral wells 0, TNF-alpha wells 100 | activation, % at 7.58 µM | 0.37% of 260,000 active | AID 686992, 2013;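 active = mean E-selectin-positive cell signal at least 10% of the positive control, reached in at least 60% of replicates, without over 20% cell loss; inconclusive = no rule given, readout overlaps actives, possibly toxicity-flagged; inactive = the rest, including those meeting only one limit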
Target sequence (P16581 whole entry, looked up): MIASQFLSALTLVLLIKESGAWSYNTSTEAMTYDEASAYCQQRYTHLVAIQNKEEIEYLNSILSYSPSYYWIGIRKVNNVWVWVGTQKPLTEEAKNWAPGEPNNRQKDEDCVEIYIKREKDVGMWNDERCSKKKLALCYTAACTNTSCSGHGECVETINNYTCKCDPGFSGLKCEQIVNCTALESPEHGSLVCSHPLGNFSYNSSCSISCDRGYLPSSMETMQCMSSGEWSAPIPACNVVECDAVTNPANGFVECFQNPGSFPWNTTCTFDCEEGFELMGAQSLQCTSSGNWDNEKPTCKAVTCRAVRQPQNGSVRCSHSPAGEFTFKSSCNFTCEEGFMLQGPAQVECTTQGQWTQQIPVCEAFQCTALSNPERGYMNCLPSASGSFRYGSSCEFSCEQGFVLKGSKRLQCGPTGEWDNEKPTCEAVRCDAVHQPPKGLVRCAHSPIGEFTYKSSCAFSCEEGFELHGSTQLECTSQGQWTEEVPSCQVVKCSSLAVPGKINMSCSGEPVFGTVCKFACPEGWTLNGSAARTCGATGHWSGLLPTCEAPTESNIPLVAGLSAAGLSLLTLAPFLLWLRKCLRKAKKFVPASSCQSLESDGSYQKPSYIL
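material = human umbilical vein endothelial cells (HUVEC), E-selectin induction | quantity = 3,000 cells/well | medium = EGM-2 growth medium on 0.1% gelatin-coated wells | technique = immunofluorescence imaging | read-out basis = % PE-positive cells | control set = TNF-alpha positive control, DMSO neutral control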
DENV2 CPE rescue = inhibitors of DENV2 cytopathic effect, primary screen, cell-based, plate reader, single concentration. DENV2-infected cells, cytopathic effect rescue. CPE inhibition, % at 9.99 µM. 1.7% of 350,000 active; in the data active = CPE inhibition above about 20%, passing the limit was not always enough; inconclusive = no clear call, values can overlap the other calls; tested in BHK-21 cells
Large screens that a line does not name were inactive.

O=C(C[C@@H]1C[C@@H]2c3cc(NC(=O)CC4CC4)ccc3O[C@@H]2[C@H](CO)O1)NCc1ccccc1	none
COCCNC(=O)c1c(CS(=O)(=O)c2ccccc2)noc1C(=O)NCc1ccccc1	none
COc1ccc(OC)c(NC(=O)CCCSc2ccccc2)c1	none (no result: E-selectin induc)
O=C(c1ccc(F)cc1)N1CC(=O)N2[C@H](C1)[C@H](c1ccc(C3=CCCC3)cc1)[C@@H]2CO	DENV2 CPE rescue 53.2
COc1cccc2c1C(=O)c1c(O)c3c(c(O)c1C2=O)C[C@@](O)(C(=O)CO)C[C@@H]3O[C@H]1C[C@H](N)[C@H](O)[C@H](C)O1	E-selectin induc 57.7
COc1ccc(NC(=O)C2(C)Cc3c(-c4ccc(N(C)C)cc4)ccnc3O2)cc1OC (stereo not drawn)	none
CCCC[n+]1ccn(-c2nc3ccccc3nc2[N-]S(=O)(=O)c2ccc(Cl)cc2)c1	none
Cc1noc(C)c1S(=O)(=O)N(C)C[C@H]1Oc2ccc(NC(=O)Nc3ccc(F)cc3)cc2CC(=O)N([C@@H](C)CO)C[C@H]1C	none
CC(C)C#Cc1cnc2c(c1)C(=O)N([C@H](C)CO)C[C@@H](C)[C@@H](CN(C)C(=O)c1ccc3c(c1)OCO3)O2	none
COc1ccc(NC(=O)[C@@H]2CCCN2S(=O)(=O)c2cccc3cccnc23)cc1	none (no result: SIRT5 block)
CCCNC(=O)N(C)C[C@@H]1Oc2ncc(C3=CCCCC3)cc2C(=O)N([C@H](C)CO)C[C@@H]1C	none
O=C(Nc1ccc2ccccc2c1)[C@@H]1C[C@H]1[C@@H](NP(=O)(c1ccccc1)c1ccccc1)c1ccccc1	DENV2 CPE rescue 40 (no result: SIRT5 block)
CC(C)(C)NCC(O)COc1ccccc1C1CCCC1 (stereo not drawn)	none
COCCNC(=O)C[C@H]1CC[C@H]2[C@@H](COc3ccc(NC(=O)C4CCOCC4)cc3C(=O)N2C)O1	none
C[C@H]1CN([C@@H](C)CO)C(=O)c2cccc(NC(=O)Nc3ccccc3)c2O[C@H]1CN(C)C(=O)Nc1ccccc1	none (no result: SIRT5 block, DENV2 CPE rescue)
CCCN1C[C@@H](C)[C@H](OC)CN(C)C(=O)c2cc(NC(=O)c3ccccc3)ccc2OC[C@@H]1C	none
Cc1cccc(N(Cc2cc(=O)[nH]c3ccccc23)C(=O)CCl)c1	none (no result: E-selectin induc)
CCS(=O)(=O)N1CC2(C1)[C@@H](c1ccccc1)[C@@H](CO)N2CC1CCCC1	none
C[C@@H]1CN([C@H](C)CO)C(=O)Cc2cc(NC(=O)Nc3ccc(F)cc3)ccc2O[C@H]1CN(C)Cc1ccc(-c2ccccc2)cc1	none
CCOC(=O)Cc1csc(NC(=O)c2ccc(N3CCOCC3)cc2[N+](=O)[O-])n1	none
CCOC(=O)c1c(-c2ccc(OC)cc2)csc1/N=C/C1C(=O)CCCC1=O	E-selectin induc 278.1
CC(C)NC(=O)Nc1ccc2c(c1)C(=O)N([C@H](C)CO)C[C@H](C)[C@@H](CN(C)Cc1ccc(C(F)(F)F)cc1)O2	none
CCN(CC(=O)Nc1ccc(NC(C)=O)cc1)C(=O)C1CCC1	none
C[C@@H]1CCCCO[C@H](CN(C)Cc2ccccc2)[C@H](C)CN([C@H](C)CO)C(=O)c2cc(NC(=O)CCC(F)(F)F)ccc2O1	SIRT5 block 19.4, DENV2 CPE rescue 37.3
C[C@H](CO)N1C[C@H](C)[C@@H](CN(C)Cc2ccccc2)Oc2cc(C3=CCCC3)ccc2S1(=O)=O	SIRT5 block 17
Cc1cc(C)c(NC(=O)COc2ccc(-n3cnnn3)cc2)c(C)c1	none
CC(C)C(=O)Nc1ccc2c(c1)C(=O)N(C)[C@H]1CC[C@H](CC(=O)Nc3ccccc3F)O[C@@H]1CO2	DENV2 CPE rescue 78
C[C@H](CO)N1C[C@H](C)[C@@H](CN(C)Cc2ccncc2)Oc2ccc(NC(=O)CCCCCC(=O)Nc3ccccc3N)cc2CC1=O	DENV2 CPE rescue 53.2 (no result: E-selectin induc)
CCC(=O)Nc1ccc(NC(=O)c2oc3ccccc3c2C)cc1	DENV2 CPE rescue 40.0 (no result: E-selectin induc)
COc1ccc(S(=O)(=O)N2CCCCN3[C@H](CO)[C@H](c4ccc(C5=CCCC5)cc4)[C@@H]3C2)cc1	DENV2 CPE rescue 141
O=C(C[C@H]1C[C@@H]2c3cc(NS(=O)(=O)c4ccc(F)cc4)ccc3O[C@@H]2[C@H](CO)O1)NCc1cccnc1	none
CCCC(=O)Nc1ccc2c(c1)C(=O)N(C)C[C@@H](OC)[C@@H](C)CN(Cc1ccc(-c3ccccn3)cc1)[C@H](C)CO2	DENV2 CPE rescue 27 (no result: SIRT5 block)
COc1ccc(S(=O)(=O)N2CCCCN3[C@H](CO)[C@@H](c4ccc(C#CC(C)C)cc4)[C@@H]3C2)cc1	none
CCSc1nnc(NC(=O)Cc2ccc(OC)cc2)s1	SIRT5 block 19.8 (no result: E-selectin induc, DENV2 CPE rescue)
CCC(=O)N(CC(C)C)C[C@@H]1[C@@H](c2ccccc2)[C@@H](CO)N1S(C)(=O)=O	DENV2 CPE rescue 29
COCC#Cc1ccc2c(c1)O[C@@H](CN(C)C(=O)Nc1ccccc1F)[C@H](C)CN([C@@H](C)CO)S2(=O)=O	DENV2 CPE rescue 90
CC(=O)Nc1ccc(/C=C(\C#N)S(=O)(=O)c2ccc(C)cc2)cc1	none
CCOC(=O)N(C)C[C@@H]1OCc2ccccc2-c2ccccc2C(=O)N([C@@H](C)CO)C[C@H]1C	SIRT5 block 25
CC1=NN(c2ccc(C(=O)O)c(N)c2)C(=O)C1	SIRT5 block 22.5 (no result: E-selectin induc)
C/C(=N\NS(=O)(=O)c1ccc(Br)cc1)c1ccncc1	none (no result: E-selectin induc)
Cc1cc(F)ccc1S(=O)(=O)N1CCCCC1CCNC(=O)C(=O)NCc1ccccn1 (stereo not drawn)	E-selectin induc 75.0
O=C1c2cccc3c2N(CCC3)C(=O)C1(F)c1ccccc1 (stereo not drawn)	none
Cc1ccc(-c2nn(CC(=O)NCc3ccccn3)c(=O)c3ccccc23)cc1S(=O)(=O)N(C)C	none (no result: SIRT5 block, E-selectin induc)
C[C@H](CO)N1C[C@H](C)[C@H](CN(C)C(=O)[C@H]2CCCN2C)OCc2ccccc2-c2ccccc2C1=O	none
